These results are taken from ChEMBL document CHEMBL1135838, “alpha(1)-Adrenoceptor agonists: the identification of novel alpha(1A )subtype selective 2'-heteroaryl-2-(phenoxymethyl)imidazolines” (Bioorg Med Chem Lett, 2002).

Each structure is given as a SMILES string. A value given as a limit tells only on which side of the number the result lay.

The first assay addresses T1, Alpha-1D adrenergic receptor (Homo sapiens, UniProt P25100).
T1 sequence (P25100 whole entry): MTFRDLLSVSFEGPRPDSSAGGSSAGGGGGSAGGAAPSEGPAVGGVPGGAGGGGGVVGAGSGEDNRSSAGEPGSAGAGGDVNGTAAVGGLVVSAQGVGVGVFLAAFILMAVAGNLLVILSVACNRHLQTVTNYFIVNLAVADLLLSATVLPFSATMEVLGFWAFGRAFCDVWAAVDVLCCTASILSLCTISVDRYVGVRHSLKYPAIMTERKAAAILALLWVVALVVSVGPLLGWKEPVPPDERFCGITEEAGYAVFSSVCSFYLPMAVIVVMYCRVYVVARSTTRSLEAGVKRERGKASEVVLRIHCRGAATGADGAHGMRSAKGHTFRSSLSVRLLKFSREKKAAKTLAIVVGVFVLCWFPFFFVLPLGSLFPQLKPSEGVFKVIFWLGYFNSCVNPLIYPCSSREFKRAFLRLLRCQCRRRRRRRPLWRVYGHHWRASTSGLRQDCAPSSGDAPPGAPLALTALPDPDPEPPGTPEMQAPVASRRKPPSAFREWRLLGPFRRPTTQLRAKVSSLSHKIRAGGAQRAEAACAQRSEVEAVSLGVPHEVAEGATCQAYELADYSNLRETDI
Briefly: Activation of recombinant human adrenergic, alpha-1D receptor expressed in rat-1 fibroblasts assayed via calcium mobilization through Gq coupled PLC pathway. It is filed as functional. The method in brief: (§1)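 Rat-1 fibroblasts stably expressing cloned human α1A (clone #137-12), α1B (clone #37-11) or α1D (clone #16-7) adrenoceptor were loaded with the Calcium Green calcium-sensitive dye. Gq/PLC-coupled calcium mobilization was read on a FLIPR. Eleven-point concentration–response curves, with a top concentration typically 5 μM, were normalized to the 40 μM phenylephrine response to give pEC50 and % efficacy. Values are the mean of ≥2 experiments.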
For orientation: A change in cytosolic calcium serves as a functional read-out for many receptors and channels.
In the case of `Cc1ccoc1-c1ccccc1OCC1=NCCN1`, the concentration for a half-maximal effect (EC50) – broadly, the concentration giving half of the maximal effect – is > 100000 nM.

For the compound `CS(=O)(=O)Nc1ccc(F)c([C@@H](O)CN)c1` [NS-49], the concentration for a half-maximal effect (EC50) is > 100000 nM.

In the case of `Cc1csc(-c2ccccc2OCC2=NCCN2)n1`, the EC50 was > 100000 nM.

For `Cc1cnsc1-c1ccccc1OCC1=NCCN1`, the 50% effective concentration (EC50) is > 100000 nM.

With `Cc1cccc(-c2ccccc2OCC2=NCCN2)n1`, the concentration for a half-maximal effect (EC50) is > 100000 nM.

Consider `c1ccc(-c2ccccc2OCC2=NCCN2)cc1`, for which the 50% effective concentration (EC50) was > 100000 nM.

Take `c1ccc(-c2ncc[nH]2)c(OCC2=NCCN2)c1`: the 50% effective concentration (EC50) was > 100000 nM.

For the compound `Cc1cc(-c2ccccc2OCC2=NCCN2)sn1`, the EC50 is > 100000 nM.

On to `c1ccc(-c2ccccc2OCC2=NCCN2)nc1`, for which the EC50 is > 100000 nM.

Regarding `c1ccc(-c2cc[nH]n2)c(OCC2=NCCN2)c1`, the EC50 is > 100000 nM.

With `Cn1nccc1-c1ccccc1OCC1=NCCN1`, the concentration for a half-maximal effect (EC50) was > 100000 nM.

In the case of `c1cnc(-c2ccccc2OCC2=NCCN2)nc1`, the concentration giving a half-maximal response (EC50) was > 100000 nM.

Regarding `Cc1ccnc(-c2ccccc2OCC2=NCCN2)c1`, the EC50 was > 100000 nM.

With `c1ccc(-c2cnccn2)c(OCC2=NCCN2)c1`, the EC50 was > 100000 nM.

Another assay deals with T1, Alpha-1D adrenergic receptor. Briefly: Binding affinity of compound towards human Alpha-1D adrenergic receptor expressed in rat-1 fibroblast membranes. It is filed as cell membranes. The method in brief: (§2)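 Radioligand binding was run on membranes from Rat-1 fibroblasts expressing human α1A, α1B or α1D adrenoceptor. Affinity is reported as pIC50 (±SEM), the mean of at least two experiments.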
In the case of `Cc1ccoc1-c1ccccc1OCC1=NCCN1`, the IC50 – broadly, the concentration that inhibits the measured activity by half – was 417 nM.

Regarding `c1ccc(-c2ccccc2OCC2=NCCN2)cc1`, the 50% inhibitory concentration (IC50) is 324 nM.

As for `c1ccc(-c2ccccc2OCC2=NCCN2)nc1`, the IC50 is 1120 nM.

The compound `Cc1ccnc(-c2ccccc2OCC2=NCCN2)c1` gave a concentration for half-maximal inhibition (IC50) of 1410 nM.

The next assay deals with T2, Alpha-1A adrenergic receptor (Homo sapiens, UniProt P35348).
T2 sequence (P35348 whole entry): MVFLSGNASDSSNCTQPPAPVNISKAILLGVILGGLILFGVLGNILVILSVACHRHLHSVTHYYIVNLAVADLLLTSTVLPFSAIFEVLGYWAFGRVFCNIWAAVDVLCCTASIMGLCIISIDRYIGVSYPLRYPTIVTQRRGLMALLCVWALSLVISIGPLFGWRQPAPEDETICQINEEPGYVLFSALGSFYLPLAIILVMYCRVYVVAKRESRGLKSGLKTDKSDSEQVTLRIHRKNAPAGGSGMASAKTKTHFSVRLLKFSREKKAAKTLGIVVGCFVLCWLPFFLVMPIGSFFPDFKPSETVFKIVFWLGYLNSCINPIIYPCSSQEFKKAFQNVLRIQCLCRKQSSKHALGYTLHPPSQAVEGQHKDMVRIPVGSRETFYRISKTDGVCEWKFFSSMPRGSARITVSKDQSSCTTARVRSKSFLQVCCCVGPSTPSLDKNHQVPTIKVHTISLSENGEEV
Briefly: Binding affinity of compound towards Alpha-1A adrenergic receptor using membranes prepared from Rat-1 fibroblasts expressing human Alpha-1A adrenergic receptor. A digest of the protocol:
as §2
Turning to `Cc1ccoc1-c1ccccc1OCC1=NCCN1`, the IC50 was 34.7 nM. That is a double-digit nanomolar value.

On to `c1ccc(-c2ccccc2OCC2=NCCN2)cc1`, for which the IC50 was 27.5 nM.

As for `c1ccc(-c2ccccc2OCC2=NCCN2)nc1`, the half-inhibitory concentration (IC50) is 115 nM.

Consider `Cc1ccnc(-c2ccccc2OCC2=NCCN2)c1`, for which the half-maximal inhibitory concentration (IC50) was 1290 nM. This IC50 lies about 11-fold higher than the previous one.

The next assay concerns the target T3, Alpha-1A adrenergic receptor (Homo sapiens) (UniProt P35348).
T3 sequence (whole entry): T2 sequence (P35348 whole entry)
Briefly: Ability to activate cloned human alpha-1A receptor expressed in rat-1 fibroblasts via calcium mobilization through Gq coupled PLC pathway expressed as percent of phenylephrine (40 uM) response. The format is functional. The method in brief: as §1
Turning to `Cc1ccoc1-c1ccccc1OCC1=NCCN1`, the Max was determined as 99%.

As to `CS(=O)(=O)Nc1ccc(F)c([C@@H](O)CN)c1` [NS-49], the Max was determined as 86%.

In the case of `Cc1csc(-c2ccccc2OCC2=NCCN2)n1`, the Max stood at 104%.

On to `Cc1cnsc1-c1ccccc1OCC1=NCCN1`, for which the Max was found to be 104%.

For the compound `Cc1cccc(-c2ccccc2OCC2=NCCN2)n1`, the Max was 80%.

For the compound `c1ccc(-c2ncc[nH]2)c(OCC2=NCCN2)c1`, the Max is 122%.

`Cc1cc(-c2ccccc2OCC2=NCCN2)sn1`: the Max was found to be 75%.

As for `c1ccc(-c2cc[nH]n2)c(OCC2=NCCN2)c1`, the Max amounted to 119%.

Turning to `Cn1nccc1-c1ccccc1OCC1=NCCN1`, the Max is 107%.

As for `c1cnc(-c2ccccc2OCC2=NCCN2)nc1`, the Max is 90%.

For `c1ccc(-c2cnccn2)c(OCC2=NCCN2)c1`, the Max was 97%.

Another assay addresses T2, Alpha-1A adrenergic receptor. Briefly: Activation of recombinant human adrenergic,alpha-1A receptor expressed in rat-1 fibroblasts determined via calcium mobilization through Gq coupled PLC pathway. The format is functional. The method in brief: as §1
Turning to `Cc1ccoc1-c1ccccc1OCC1=NCCN1`, the concentration giving a half-maximal response (EC50) is 3.16 nM.

Take `CS(=O)(=O)Nc1ccc(F)c([C@@H](O)CN)c1` [NS-49]: the EC50 is 316 nM.

For the compound `Cc1csc(-c2ccccc2OCC2=NCCN2)n1`, the concentration for a half-maximal effect (EC50) is 25.1 nM.

For `Cc1cnsc1-c1ccccc1OCC1=NCCN1`, the EC50 is 12.6 nM.

As to `Cc1cccc(-c2ccccc2OCC2=NCCN2)n1`, the EC50 is 126 nM.

Take `c1ccc(-c2ccccc2OCC2=NCCN2)cc1`: the concentration for a half-maximal effect (EC50) was 3.16 nM.

Take `c1ccc(-c2ncc[nH]2)c(OCC2=NCCN2)c1`: the half-maximal effective concentration (EC50) was 100 nM.

`Cc1cc(-c2ccccc2OCC2=NCCN2)sn1`: the half-maximal effective concentration (EC50) was 158 nM.

In the case of `c1ccc(-c2ccccc2OCC2=NCCN2)nc1`, the concentration giving a half-maximal response (EC50) was 12.6 nM.

For `c1ccc(-c2cc[nH]n2)c(OCC2=NCCN2)c1`, the EC50 is 5.01 nM.

As to `Cn1nccc1-c1ccccc1OCC1=NCCN1`, the EC50 was 39.8 nM.

Consider `c1cnc(-c2ccccc2OCC2=NCCN2)nc1`, for which the EC50 is 1260 nM.

In the case of `Cc1ccnc(-c2ccccc2OCC2=NCCN2)c1`, the 50% effective concentration (EC50) is > 100000 nM.

For `c1ccc(-c2cnccn2)c(OCC2=NCCN2)c1`, the EC50 was 2.51 nM.

The target of the next assay is T4, Alpha-1B adrenergic receptor (Homo sapiens, UniProt P35368).
T4 sequence (P35368 whole entry): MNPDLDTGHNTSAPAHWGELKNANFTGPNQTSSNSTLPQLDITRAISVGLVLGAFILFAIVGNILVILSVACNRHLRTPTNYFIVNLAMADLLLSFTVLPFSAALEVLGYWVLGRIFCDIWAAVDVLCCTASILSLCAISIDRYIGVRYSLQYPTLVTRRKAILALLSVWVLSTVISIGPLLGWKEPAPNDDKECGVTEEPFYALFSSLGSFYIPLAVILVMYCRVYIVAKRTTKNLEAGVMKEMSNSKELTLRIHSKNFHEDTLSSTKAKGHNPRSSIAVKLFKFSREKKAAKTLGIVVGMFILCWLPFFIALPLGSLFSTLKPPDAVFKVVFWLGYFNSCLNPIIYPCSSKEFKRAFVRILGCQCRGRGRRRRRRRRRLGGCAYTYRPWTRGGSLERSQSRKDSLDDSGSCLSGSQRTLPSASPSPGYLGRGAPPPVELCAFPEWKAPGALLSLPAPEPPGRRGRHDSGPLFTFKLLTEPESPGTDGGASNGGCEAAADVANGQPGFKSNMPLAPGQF
Briefly: Activation of recombinant human adrenergic, alpha-1B receptor expressed in rat-1 fibroblasts determined via calcium mobilization through Gq coupled PLC pathway. It is filed as functional. A digest of the protocol:
as §1
Turning to `Cc1ccoc1-c1ccccc1OCC1=NCCN1`, the half-maximal effective concentration (EC50) is > 100000 nM.

On to `CS(=O)(=O)Nc1ccc(F)c([C@@H](O)CN)c1` [NS-49], for which the EC50 was > 100000 nM.

Turning to `Cc1csc(-c2ccccc2OCC2=NCCN2)n1`, the concentration for a half-maximal effect (EC50) is > 100000 nM.

Turning to `Cc1cnsc1-c1ccccc1OCC1=NCCN1`, the 50% effective concentration (EC50) was > 100000 nM.

In the case of `Cc1cccc(-c2ccccc2OCC2=NCCN2)n1`, the EC50 is > 100000 nM.

Consider `c1ccc(-c2ccccc2OCC2=NCCN2)cc1`, for which the EC50 is > 100000 nM.

Take `c1ccc(-c2ncc[nH]2)c(OCC2=NCCN2)c1`: the EC50 is > 100000 nM.

Take `Cc1cc(-c2ccccc2OCC2=NCCN2)sn1`: the EC50 is > 100000 nM.

On to `c1ccc(-c2ccccc2OCC2=NCCN2)nc1`, for which the EC50 was > 100000 nM.

As to `c1ccc(-c2cc[nH]n2)c(OCC2=NCCN2)c1`, the concentration for a half-maximal effect (EC50) was 79.4 nM.

Consider `Cn1nccc1-c1ccccc1OCC1=NCCN1`, for which the EC50 was > 100000 nM.

On to `c1cnc(-c2ccccc2OCC2=NCCN2)nc1`, for which the EC50 was > 100000 nM.

As for `Cc1ccnc(-c2ccccc2OCC2=NCCN2)c1`, the concentration giving a half-maximal response (EC50) was > 100000 nM.

As for `c1ccc(-c2cnccn2)c(OCC2=NCCN2)c1`, the concentration giving a half-maximal response (EC50) is 631 nM.

The next assay has as its target T4, Alpha-1B adrenergic receptor. Briefly: Binding affinity of compound towards human Alpha-1B adrenergic receptor expressed in rat fibroblast membranes. The format is cell membranes, Membrane. A digest of the protocol:
as §2
For `Cc1ccoc1-c1ccccc1OCC1=NCCN1`, the half-maximal inhibitory concentration (IC50) was 776 nM.

With `c1ccc(-c2ccccc2OCC2=NCCN2)cc1`, the IC50 was 741 nM.

In the case of `c1ccc(-c2ccccc2OCC2=NCCN2)nc1`, the 50% inhibitory concentration (IC50) was 2040 nM.

`Cc1ccnc(-c2ccccc2OCC2=NCCN2)c1` had a 50% inhibitory concentration (IC50) of 2450 nM.

A further assay deals with T5, Alpha-1B adrenergic receptor (Homo sapiens) (UniProt P35368).
T5 sequence (whole entry): T4 sequence (P35368 whole entry)
Briefly: Activation of human alpha-1B receptor expressed in rat-1 fibroblasts by calcium mobilization of Gq coupled PLC as percent phenylephrine (40 uM) response. It is filed as functional. A digest of the protocol: as §1
Regarding `c1ccc(-c2cc[nH]n2)c(OCC2=NCCN2)c1`, the Max came out at 39%.

In the case of `c1ccc(-c2cnccn2)c(OCC2=NCCN2)c1`, the Max was 46%.
